From ChEMBL document CHEMBL4689842, “EUbOPEN Chemogenomics Library wave 1” (2021)

Test system: Fibroblast
Experiment: Multiplex assay against human fibroblast
Type: toxicity, cell-based
How it was run: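 Live cells carried four stains from seeding: Hoechst33342, BioTracker Green Microtubule Cytoskeleton Dye, MitoTracker Red and Annexin V Alexa Fluor 680. They were imaged on a CQ1 microscope at 37°C and 5% CO2 after compound addition. Using CellPathfinder machine-learning gating, cells were split into Hoechst high-intensity objects or normal cells, normal cells into healthy, pyknosed or fragmented nuclei, and pyknosed cells into mitotic or apoptotic; tubulin, mitochondrial-mass and membrane-permeability phenotypes are per cents of healthy-nucleus cells.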

[1] = 12 h, 1 µM, compound concentration 1 uM, replicate 1
[2] = 12 h, 1 µM, compound concentration 1 uM, replicate 2
[3] = 12 h, 10 µM, compound concentration 10 uM, replicate 1
[4] = 12 h, 10 µM, compound concentration 10 uM, replicate 2
[5] = 24 h, 1 µM, compound concentration 1 uM, replicate 1
[6] = 24 h, 1 µM, compound concentration 1 uM, replicate 2
[7] = 24 h, 10 µM, compound concentration 10 uM, replicate 1
[8] = 24 h, 10 µM, compound concentration 10 uM, replicate 2
[9] = 48 h, 1 µM, compound concentration 1 uM, replicate 1
[10] = 48 h, 1 µM, compound concentration 1 uM, replicate 2
[11] = 48 h, 10 µM, compound concentration 10 uM, replicate 1
[12] = 48 h, 10 µM, compound concentration 10 uM, replicate 2

SMILES: CN1CCCC(n2nc(Cc3ccc(Cl)cc3)c3ccccc3c2=O)CC1.Cl (stereo not given) [AZELASTINE HYDROCHLORIDE]
- Population Apoptotic (%) [1]: 47%
- Population Fragmented Nuclei (%) [1]: 25%
- Population Healthy Nuclei (%) [1]: 50%
- Population Hoechst High Intensity Objects (%) [1]: 11%
- Population Membrane Permeable-Phenotype (%) [1]: 26%
- Population Mitochondria Different-Phenotype (%) [1]: 9%
- Population Mitotic Cells (%) [1]: 52%
- Population Normal (%) [1]: 88%
- Population Pyknosed Nuclei (%) [1]: 23%
- Population Tubulin-Different-Phenotype (%) [1]: 65%
- Total Cell Count [1]: 92
- Population Apoptotic (%) [2]: 25%
- Population Fragmented Nuclei (%) [2]: 6%
- Population Healthy Nuclei (%) [2]: 84%
- Population Membrane Permeable-Phenotype (%) [2]: 7%
- Population Mitochondria Different-Phenotype (%) [2]: 57%
- Population Mitotic Cells (%) [2]: 75%
- Population Pyknosed Nuclei (%) [2]: 8%
- Population Tubulin-Different-Phenotype (%) [2]: 68%
- Total Cell Count [2]: 51
- Population Apoptotic (%) [3]: 74%
- Population Fragmented Nuclei (%) [3]: 26%
- Population Healthy Nuclei (%) [3]: 38%
- Population Hoechst High Intensity Objects (%) [3]: 18%
- Population Membrane Permeable-Phenotype (%) [3]: 13%
- Population Mitochondria Different-Phenotype (%) [3]: 55%
- Population Mitotic Cells (%) [3]: 25%
- Population Normal (%) [3]: 81%
- Population Pyknosed Nuclei (%) [3]: 34%
- Population Tubulin-Different-Phenotype (%) [3]: 93%
- Total Cell Count [3]: 138
- Population Apoptotic (%) [4]: 57%
- Population Fragmented Nuclei (%) [4]: 14%
- Population Healthy Nuclei (%) [4]: 70%
- Population Hoechst High Intensity Objects (%) [4]: 4%
- Population Membrane Permeable-Phenotype (%) [4]: 84%
- Population Mitochondria Different-Phenotype (%) [4]: 98%
- Population Mitotic Cells (%) [4]: 42%
- Population Normal (%) [4]: 95%
- Population Pyknosed Nuclei (%) [4]: 15%
- Population Tubulin-Different-Phenotype (%) [4]: 100%
- Total Cell Count [4]: 96
- Population Apoptotic (%) [5]: 40%
- Population Fragmented Nuclei (%) [5]: 31%
- Population Healthy Nuclei (%) [5]: 42%
- Population Hoechst High Intensity Objects (%) [5]: 10%
- Population Membrane Permeable-Phenotype (%) [5]: 36%
- Population Mitochondria Different-Phenotype (%) [5]: 11%
- Population Mitotic Cells (%) [5]: 59%
- Population Normal (%) [5]: 89%
- Population Pyknosed Nuclei (%) [5]: 25%
- Population Tubulin-Different-Phenotype (%) [5]: 66%
- Total Cell Count [5]: 95
- Population Apoptotic (%) [6]: 50%
- Population Fragmented Nuclei (%) [6]: 7%
- Population Healthy Nuclei (%) [6]: 76%
- Population Hoechst High Intensity Objects (%) [6]: 8%
- Population Membrane Permeable-Phenotype (%) [6]: 10%
- Population Mitochondria Different-Phenotype (%) [6]: 57%
- Population Mitotic Cells (%) [6]: 50%
- Population Normal (%) [6]: 91%
- Population Pyknosed Nuclei (%) [6]: 15%
- Population Tubulin-Different-Phenotype (%) [6]: 50%
- Total Cell Count [6]: 57
- Population Apoptotic (%) [7]: 84%
- Population Fragmented Nuclei (%) [7]: 32%
- Population Healthy Nuclei (%) [7]: 53%
- Population Hoechst High Intensity Objects (%) [7]: 18%
- Population Membrane Permeable-Phenotype (%) [7]: 17%
- Population Mitochondria Different-Phenotype (%) [7]: 62%
- Population Mitotic Cells (%) [7]: 15%
- Population Normal (%) [7]: 81%
- Population Pyknosed Nuclei (%) [7]: 14%
- Population Tubulin-Different-Phenotype (%) [7]: 90%
- Total Cell Count [7]: 161
- Population Apoptotic (%) [8]: 95%
- Population Fragmented Nuclei (%) [8]: 16%
- Population Healthy Nuclei (%) [8]: 58%
- Population Hoechst High Intensity Objects (%) [8]: 4%
- Population Membrane Permeable-Phenotype (%) [8]: 98%
- Population Mitochondria Different-Phenotype (%) [8]: 100%
- Population Mitotic Cells (%) [8]: 4%
- Population Normal (%) [8]: 95%
- Population Pyknosed Nuclei (%) [8]: 25%
- Population Tubulin-Different-Phenotype (%) [8]: 100%
- Total Cell Count [8]: 96
- Population Apoptotic (%) [9]: 58%
- Population Fragmented Nuclei (%) [9]: 38%
- Population Healthy Nuclei (%) [9]: 41%
- Population Hoechst High Intensity Objects (%) [9]: 11%
- Population Membrane Permeable-Phenotype (%) [9]: 28%
- Population Mitochondria Different-Phenotype (%) [9]: 11%
- Population Mitotic Cells (%) [9]: 41%
- Population Normal (%) [9]: 88%
- Population Pyknosed Nuclei (%) [9]: 20%
- Population Tubulin-Different-Phenotype (%) [9]: 54%
- Total Cell Count [9]: 95
- Population Apoptotic (%) [10]: 75%
- Population Fragmented Nuclei (%) [10]: 31%
- Population Healthy Nuclei (%) [10]: 61%
- Population Hoechst High Intensity Objects (%) [10]: 8%
- Population Membrane Permeable-Phenotype (%) [10]: 10%
- Population Mitochondria Different-Phenotype (%) [10]: 1%
- Population Mitotic Cells (%) [10]: 25%
- Population Normal (%) [10]: 91%
- Population Pyknosed Nuclei (%) [10]: 7%
- Population Tubulin-Different-Phenotype (%) [10]: 73%
- Total Cell Count [10]: 123
- Population Apoptotic (%) [11]: 90%
- Population Fragmented Nuclei (%) [11]: 40%
- Population Healthy Nuclei (%) [11]: 52%
- Population Hoechst High Intensity Objects (%) [11]: 30%
- Population Membrane Permeable-Phenotype (%) [11]: 13%
- Population Mitochondria Different-Phenotype (%) [11]: 34%
- Population Mitotic Cells (%) [11]: 10%
- Population Normal (%) [11]: 69%
- Population Pyknosed Nuclei (%) [11]: 6%
- Population Tubulin-Different-Phenotype (%) [11]: 84%
- Total Cell Count [11]: 207
- Population Apoptotic (%) [12]: 66%
- Population Fragmented Nuclei (%) [12]: 38%
- Population Healthy Nuclei (%) [12]: 57%
- Population Hoechst High Intensity Objects (%) [12]: 25%
- Population Membrane Permeable-Phenotype (%) [12]: 22%
- Population Mitochondria Different-Phenotype (%) [12]: 39%
- Population Mitotic Cells (%) [12]: 33%
- Population Normal (%) [12]: 74%
- Population Pyknosed Nuclei (%) [12]: 3%
- Population Tubulin-Different-Phenotype (%) [12]: 88%
- Total Cell Count [12]: 253
